Apaf1 inhib: blocks human Apaf-1 apoptosome activity; inhibition, % at 20 µM; AID 489030; hit rate 0.71% among 330,000; O14727; reconstituted apoptosome caspase-3 activity, DEVD-Rh110 fluorescence; active = inhibition of at least 40% at 20 µM;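 note: plate controls were DMSO wells for no effect and DEVD-CHO caspase inhibitor wells for full effect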
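Material: reconstituted apoptosome with Apaf-1, cytochrome c, caspase-9, procaspase-3, dATP; medium: pH 7.5 Hepes buffer with CHAPS, BSA, DTT; also added: cytochrome c and DEVD-Rh110 substrate; timing: 30 min plus 50 min, RT; signal: Rh110 fluorescence intensity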
CTSL1 counter: cathepsin L1 inhibition, PFM18AAP counter-screen; hit rate 0.49% among 300,000; recombinant F. hepatica cathepsin L1, Z-Leu-Arg-MCA fluorescence; AID 1906; inhibition, % at 5.96 µM;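 active = inhibition above the mean of all tested compounds plus 3 SD, set per screening campaign, cut at about 17% in these data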;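 note: 0% = plate median of test compound wells and 100% = 1 µM Z-Phe-Ala-diazomethylketone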
PP5 primary: blocks human protein phosphatase 5 activity; purified PP5c, OMFP substrate fluorescence; inhibition, % at 6.7 µM; hit rate 0.18% among 320,000; AID 1987;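 active = inhibition above the campaign's mean inhibition across all tested compounds plus 3 SD, cut at about 9.5% in these data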;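 note: 0% = DMSO only and 100% = 100 µM cantharidin control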
UCH37 DUB inh: inhibitors of human deubiquitinating enzyme UCH37; inhibition, % (test concentration not listed); hit rate 0.33% among 330,000; purified proteasome/UCH37, Ub-AMC cleavage fluorescence; Q9Y5K5;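 active = mean inhibition over replicate wells above about 20%, limit read from the data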;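 note: 0% = compound-free wells with enzyme and 100% = wells lacking proteasome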
Target sequence (Q9Y5K5 whole entry, looked up): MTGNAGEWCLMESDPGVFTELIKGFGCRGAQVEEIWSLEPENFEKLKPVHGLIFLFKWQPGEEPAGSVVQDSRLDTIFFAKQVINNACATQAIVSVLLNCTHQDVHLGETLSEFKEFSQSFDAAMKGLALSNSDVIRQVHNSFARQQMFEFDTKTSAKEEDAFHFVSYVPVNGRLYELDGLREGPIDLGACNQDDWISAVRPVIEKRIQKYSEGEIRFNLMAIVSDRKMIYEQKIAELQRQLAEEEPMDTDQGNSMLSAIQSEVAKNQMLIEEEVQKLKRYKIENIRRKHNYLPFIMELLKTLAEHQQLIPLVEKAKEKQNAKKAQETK
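Reagent: Ub-AMC substrate; assay system: Proteasome-associated human UCH37 deubiquitinase; controls: no-proteasome and no-compound wells; read-out: % inhibition of Ub-AMC cleavage fluorescence; timing: 30 min preincubation with enzyme, 25 min cleavage at room temperature; signal: AMC fluorescence from Ub-AMC cleavage, excitation 355 nm, emission 460 nm; buffer or medium: Tris-HCl pH 7.4 plus ovalbumin, ATP-MgCl2, DTT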
PAD4 FP inh: inhibitors of human PAD4 | Q9UM07 | recombinant PAD4, RCA probe fluorescence polarization | inhibition, % at 6.36 µM | hit rate 0.41% among 330,000;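 active = percent inhibition above a cutoff equal to the mean of all tested compounds plus 3 SD, cut at about 15% in these data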;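 note: 0% = PAD4 with RCA probe and DMSO and 100% = probe without PAD4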
GSTO1 inh: blocks human GSTO1 in RBBP9 counter-screen | P78417 | recombinant GSTO1, activity-based probe fluorescence polarization | inhibition, % at 5.96 µM | hit rate 1.1% among 300,000 | AID 1974;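 active = inhibition above the campaign mean inhibition plus 3 SD, cut at about 35% in these data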;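 note: 0% = GSTO1-1 with DMSO and 100% = wells lacking GSTO1-1 enzyme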
Target sequence (P78417 whole entry, looked up): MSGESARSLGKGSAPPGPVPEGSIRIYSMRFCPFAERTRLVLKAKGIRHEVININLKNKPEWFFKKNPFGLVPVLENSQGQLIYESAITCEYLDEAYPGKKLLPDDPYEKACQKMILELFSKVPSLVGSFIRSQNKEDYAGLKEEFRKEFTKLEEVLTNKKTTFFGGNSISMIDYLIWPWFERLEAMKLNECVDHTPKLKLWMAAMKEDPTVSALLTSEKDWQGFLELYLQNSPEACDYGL
PAD4 confirm: PAD4 (human) inhibition, confirmed | shares compounds with PAD4 FP inh | AID 488796 | hit rate 28% among 1,200 | inhibition, % at 6.36 µM | recombinant PAD4, RCA probe fluorescence polarization;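 active = mean inhibition across replicates above the hit cutoff set by the earlier primary screen, cut at about 15% in these data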;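 note: inhibitors block active-site labeling by the probe so polarization falls; 0% = PAD4 with probe and DMSO and 100% = probe without PAD4 enzyme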
Apaf-1 inh conf: Apaf-1 inhibition, single-dose confirmed. shares compounds with Apaf1 inhib. reconstituted apoptosome, caspase-3 DEVD-Rh110 fluorescence. inhibition, % at 20 µM. hit rate 25% among 1,800. AID 504614;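 active = mean inhibition of at least 40% at 20 µM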;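 note: plate controls were DMSO wells for no effect and DEVD-CHO caspase inhibitor control wells for full effect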
Rh110 interf inh: counter-screen for Apaf-1 inhibitors: fluorescence interference | Rh110 fluorescence interference, quenched caspase reaction | shares compounds with Apaf1 inhib | AID 504615 | activation (fluorescence interference), % at 20 µM | 1,800 tested, under 10 active;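 active = signal rise of 40% or more at 20 µM, treated as a fluorescence artifact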
Apaf1 inh interf: Apaf-1 inhibitor counter-screen fluorescence artifact; shares compounds with Apaf1 inhib; fluorescence interference counterscreen, Apaf-1 assay format; IC50, µM; 460 tested, under 10 active; AID 588538; call rule not given here
UCH37 confirm: reconfirmed inhibitor of human deubiquitinase UCH37. shares compounds with UCH37 DUB inh. Proteasome-bound UCH37, Ub-AMC cleavage fluorescence. inhibition, % at 20 µM. hit rate 27% among 480. AID 624100;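 active = average inhibition over replicates above about 50%, so the earlier screening hit is confirmed, limit read from the data; inactive = the rest, counted as false positives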;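 note: based on cleavage rate fitted by regression over a 30 min kinetic read; 0% = proteasome plus Ub-AMC and 100% = Ub-AMC without proteasome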
* = called active by the depositor; i = inactive; / = no result given. Shown are actives, neighbours in structure and some others; about 2% of the full set was active somewhere.

SMILES	Apaf1 inhib	CTSL1 counter	PP5 primary	UCH37 DUB inh	PAD4 FP inh	GSTO1 inh	PAD4 confirm	Apaf-1 inh conf	Rh110 interf inh	others
O=C(Nc1ccc(Br)cc1)C1C2C=CC3(O2)C1C(=O)N(CCN1CCCCC1)C3C(=O)NC1CCCCC1 (configuration not stated)	11	8	0	6	1	4	/	/	/
Cc1nn(-c2ccc(Cl)cc2Cl)c(=O)c2ccccc12	3	-4	3	4	-1	5	/	/	/
O=C(NN=C1CCCC1)c1ccc(Cl)cc1	9	0	-1	7	-7	8	/	/	/
N#CC(C(N)=O)=c1ccc2c(c1)N1C3=C(CCCC3)CC3CCCCC31N=2 (configuration not stated)	/	/	/	4	/	/	/	/	/
CCSc1nc2sc3c(c2c(=O)[nH]1)CC(C)(CC)OC3 (configuration not stated)	-10	-1	3	3	1	-24	/	/	/
CC(C)=CCC/C(C)=C/CNC(=O)C[C@H]1C[C@H](C(=O)N2CCOCC2)[C@@]2(C)c3[nH]c4cc(-c5ccco5)ccc4c3CCN2C1=O	44*	/	/	-25	5	/	/	17	3
COc1cc2c(cc1OC)C1=C(C#N)CCC(=NS(=O)(=O)c3ccccc3)N1CC2	/	/	/	9	/	/	/	/	/
O=c1c2ccccc2sn1-c1nccs1	/	/	/	2	/	/	/	/	/
Nc1ccc(N(CCO)CCO)cc1	84*	13	6	5	59*	65*	-3	46*	3	Apaf1 inh interf=>100
CCC(=NNC(=O)c1c(C)nc2ccccn12)c1ccc(Cl)cc1	/	/	/	9	/	/	/	/	/
CCOC(=O)C1=C(C)N=c2sc(=Cc3ccccc3)c(=O)n2C1c1ccc(OC)c(OC)c1 (configuration not stated)	/	/	/	3	/	/	/	/	/
O=C(NN=Cc1ccco1)C(O)c1ccccc1 (configuration not stated)	/	/	/	2	/	/	/	/	/
COc1cc(/C=C2\C(=O)N(CCC#N)N=C2C)ccc1OCC(=O)Nc1ccccc1	93*	-2	1	-1	51*	47*	-8	7	-2
CSc1nncc(/C(C)=N\Nc2cccc(C)c2)n1	61*	2	1	/	-4	23	/	10	-5
CC1=NN(CCC#N)C(=O)/C1=C/c1ccc(N(C)C)cc1	-2	0	-1	12	-21	23	/	/	/
COc1ccc(C(C[N+](=O)[O-])c2c(C)[nH]n(-c3ccccc3)c2=O)cc1 (configuration not stated)	96*	98*	9	77*	17*	82*	11	65*	9	Apaf1 inh interf=>100;UCH37 confirm=7
CCC(COC)Oc1cc(NCc2ccccc2)c2ncn(C(C)C)c2c1 (configuration not stated)	97*	/	4	8	24*	/	-5	67*	1	Apaf1 inh interf=>100
Cc1ccc(NC2=C(NCCO)C(=O)c3ccccc3C2=O)cc1	78*	8	7	26*	40*	49*	-4	61*	0	Apaf1 inh interf=>100;UCH37 confirm=2
O=c1[nH]c(Sc2ccc([N+](=O)[O-])cc2[N+](=O)[O-])nc2ccccc12	-5	2	4	7	44*	34	19*	/	/
Cc1[nH][nH]c(=O)c1C(c1ccc(-c2ccc(F)cc2)o1)c1c(C)[nH][nH]c1=O	72*	-7	3	22*	48*	52*	-20	32	5
O=C(COC(=O)c1ccccn1)Nc1ncc(C(F)(F)F)cc1Cl	0	-5	2	2	-4	4	/	/	/
CCOC(=O)C1=C(C)NC(=O)C(C#N)C1c1ccco1 (configuration not stated)	-5	12	0	1	18*	-7	2	/	/
Oc1ccc(N=Nc2cccc(Cl)c2)cc1C=Nc1ccc(N2CCOCC2)cc1	/	/	/	9	/	/	/	/	/
CC1=NN(c2ccc(C(=O)O)c(N)c2)C(=O)C1	62*	6	4	6	25*	63*	17*	7	-2
O=C(N/N=C1\C/C(=N\NC(=O)c2ccncc2)c2ccccc21)c1ccncc1	93*	42*	5	/	44*	56*	-15	60*	7	Apaf1 inh interf=>100
SMILES	Apaf1 inhib	CTSL1 counter	PP5 primary	UCH37 DUB inh	PAD4 FP inh	GSTO1 inh	PAD4 confirm	Apaf-1 inh conf	Rh110 interf inh	others
CCc1ccc(S(=O)(=O)Nc2cc(SCC(=O)O)c(O)c3ccccc23)cc1	71*	-5	1	6	26*	84*	-4	29	4
Cc1cccc(-n2c(N)c(C(=O)NCCN3CCOCC3)c3nc4ccccc4nc32)c1	51*	3	2	-494	17*	37*	-11	12	3
CC1CCCC(NC(=O)COC(=O)c2ccc([N+](=O)[O-])s2)C1C (configuration not stated)	41*	/	/	78*	15*	/	7	31	5	UCH37 confirm=85*
Cc1ccc(S(=O)(=O)/N=C2\C=C(Nc3ccc(O)cc3)C(=O)c3ccccc32)cc1	96*	/	/	48*	55*	/	54*	97*	1	Apaf1 inh interf=>100;UCH37 confirm=5
CC(=O)Nc1ccc(S(=O)(=O)NCc2ccc3c(c2)cc(C)n3C)cc1	51*	1	3	5	16*	1	7	4	2
Oc1c(Br)cc(Br)cc1C=Nc1cccnc1	79*	1	-2	/	-11	4	/	36	5
Cc1nc2ccccc2n2c(O)c(CC(=O)O)cc12	-21	1	-1	-404	75*	14	39*	/	/
Nc1cc(Cl)ccc1N1CCCCC1	-2	0	-1	-1	-1	0	/	/	/
CCN(CCO)c1ccc(NC(=S)Nc2cccc(S(=O)(=O)N(C)C)c2)cc1	43*	2	0	3	40*	29	-1	13	0
O=C(CC1Nc2cccc3cccc(c23)NC1=O)Nc1ccc(F)cc1 (configuration not stated)	96*	4	3	-3	59*	26	3	20	7
O=C(O)c1ccc(C=NN2CCN(Cc3ccc(Cl)cc3)CC2)cc1	/	/	/	2	/	/	/	/	/
COc1cccc(C=NNC(=O)c2ccc(-n3cnnn3)cc2)c1	/	/	/	1	/	/	/	/	/
Oc1ccccc1-c1nc2c3ccccc3c3ccccc3c2[nH]1	/	-4	5	i	2	-20	/	/	/
C#CCOCCOCCOCCNc1nc(N2CCOCC2)nc(N2CCN(C(=O)CCCCCCCCCCNC(=O)[C@@H](CCC(=O)O)n3cc(CCCCCN)nn3)CC2)n1	-11	1	-1	0	-3	-2	/	/	/
CCc1ccc(CC(=S)N2CCOCC2)cc1	-3	-2	4	3	-1	6	/	/	/

Assay outcomes (PubChem)
